Data from ChEMBL document CHEMBL4354800, “Amphiphilic nebramine-based hybrids Rescue legacy antibiotics from intrinsic resistance in multidrug-resistant Gram-negative bacilli” (Eur J Med Chem, 2019).
Activity calls are given as the source filed them. No cut-off for these calls is given here.

Key:
Pseudomonas aeruginosa [1] = assay: Potentiation of minocycline-induced antibacterial activity against MDR/XDR Pseudomonas aeruginosa isolate PA259-96918 harboring GyrA T83I mutant assessed as fold reduction in minocycline MIC at 7.5 uM incubated for 18 hrs by broth microdilution method; type: functional
Pseudomonas aeruginosa [2] = assay: Potentiation of rifampicin-induced antimicrobial activity against MDR/XDR Pseudomonas aeruginosa isolate PA262-101856 harboring GyrA Thr83Ile mutant assessed as rifampicin MIC80 incubated for 18 hrs by broth microdilution method (reference value: 16 microg/ml); type: functional; conditions: isolate PA262-101856, 18 h
Acinetobacter baumannii [3] = assay: Synergistic antibacterial activity against multidrug-resistant Acinetobacter baumannii AB031 assessed as fractional inhibitory concentration index in presence of rifampicin incubated for 18 hrs by broth dilution method; type: functional
Pseudomonas aeruginosa [4] = assay: Potentiation of ciprofloxacin-induced antibacterial activity against MDR/XDR Pseudomonas aeruginosa isolate PA259-96918 harboring GyrA T83I mutant assessed as fold reduction in ciprofloxacin MIC at 7.5 uM incubated for 18 hrs by broth microdilution method; type: functional
Pseudomonas aeruginosa [5] = assay: Potentiation of minocycline-induced antimicrobial activity against MDR/XDR Pseudomonas aeruginosa isolate 100036 harboring GyrA Thr83Ile mutant assessed as minocycline MIC50 incubated for 18 hrs by broth microdilution method (reference value: 16 microg/ml); type: functional; conditions: isolate 100036, 18 h
Pseudomonas aeruginosa [6] = assay: Potentiation of minocycline-induced antibacterial activity against MDR/XDR Pseudomonas aeruginosa isolate 101885 harboring GyrA T83I mutant assessed as fold reduction in minocycline MIC at 7.5 uM incubated for 18 hrs by broth microdilution method; type: functional
Pseudomonas aeruginosa [7] = assay: Potentiation of rifampicin-induced antimicrobial activity against MDR/XDR Pseudomonas aeruginosa isolate PA264-104354 harboring GyrA Thr83Ile mutant assessed as rifampicin MIC80 incubated for 18 hrs by broth microdilution method (reference value: 16 microg/ml); type: functional; conditions: isolate PA264-104354, 18 h
Pseudomonas aeruginosa [8] = assay: Potentiation of minocycline-induced antimicrobial activity against MDR/XDR Pseudomonas aeruginosa isolate PA264-104354 harboring GyrA Thr83Ile mutant assessed as minocycline MIC80 incubated for 18 hrs by broth microdilution method (reference value: 32 microg/ml); type: functional; conditions: isolate PA264-104354, 18 h
Pseudomonas aeruginosa [9] = assay: Potentiation of moxifloxacin-induced antibacterial activity against MDR/XDR Pseudomonas aeruginosa isolate 101243 devoid of GyrA T83I mutant assessed as fold reduction in moxifloxacin MIC at 7.5 uM incubated for 18 hrs by broth microdilution method; type: functional
Summary of the method: (§1)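 CLSI broth microdilution. Overnight cultures were set to 0.5 McFarland in saline, diluted 1:50 in Mueller-Hinton broth to a final 5 × 10^5 CFU/mL, and incubated 18 h at 37 °C against 2-fold antibiotic dilutions. A fixed adjuvant level was present throughout. MIC = lowest concentration with no visible turbidity, confirmed at 590 nm. Potentiation = fold drop in antibiotic MIC versus antibiotic alone.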

Pseudomonas aeruginosa [10] = assay: Potentiation of moxifloxacin-induced antibacterial activity against MDR/XDR Pseudomonas aeruginosa isolate 91433 devoid of GyrA T83I mutant assessed as fold reduction in moxifloxacin MIC at 9 uM incubated for 18 hrs by broth microdilution method; type: functional; summary of the method: as §1
Pseudomonas aeruginosa [11] = assay: Potentiation of rifampicin-induced antibacterial activity against MDR/XDR Pseudomonas aeruginosa isolate PA259-96918 harboring GyrA T83I mutant assessed as fold reduction in rifampicin MIC at 9 uM incubated for 18 hrs by broth microdilution method; type: functional; summary of the method: as §1
Pseudomonas aeruginosa [12] = assay: Potentiation of moxifloxacin-induced antibacterial activity against MDR/XDR Pseudomonas aeruginosa isolate PA259-96918 harboring GyrA T83I mutant assessed as fold reduction in moxifloxacin MIC at 9 uM incubated for 18 hrs by broth microdilution method; type: functional; summary of the method: as §1
Pseudomonas aeruginosa [13] = assay: Potentiation of rifampicin-induced antibacterial activity against wild type Pseudomonas aeruginosa PAO1 assessed as fold reduction in rifampicin MIC at 9 uM incubated for 18 hrs by broth microdilution method; type: functional; summary of the method: as §1
Escherichia coli = assay: Potentiation of minocycline-induced antibacterial activity against Escherichia coli 107115 assessed as fold reduction in minocycline MIC at 4.1 uM incubated for 18 hrs by broth dilution method; type: functional
Summary of the method: (§2)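 Antibiotic MIC determined by CLSI broth microdilution (MHB, 5 × 10^5 CFU/mL, 18 h, 37 °C), once alone and once with a fixed concentration of the adjuvant. Potentiation is the ratio of the antibiotic MIC alone to its MIC in the presence of the adjuvant.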

Pseudomonas aeruginosa [14] = assay: Potentiation of rifampicin-induced antibacterial activity against wild type Pseudomonas aeruginosa PAO1 assessed as fold reduction in rifampicin MIC at 4.1 uM incubated for 18 hrs by broth microdilution method; type: functional; summary of the method: as §1
Acinetobacter baumannii [15] = assay: Potentiation of minocycline-induced antibacterial activity against multidrug-resistant Acinetobacter baumannii AB92247 assessed as fold reduction in minocycline MIC at 4.1 uM incubated for 18 hrs by broth dilution method; type: functional
Enterobacter cloacae = assay: Potentiation of rifampicin-induced antibacterial activity against Enterobacter cloacae 117029 assessed as fold reduction in rifampicin MIC at 4.1 uM incubated for 18 hrs by broth dilution method; type: functional; summary of the method: as §2
Acinetobacter baumannii [16] = assay: Potentiation of rifampicin-induced antibacterial activity against multidrug-resistant Acinetobacter baumannii AB110193 assessed as fold reduction in rifampicin MIC at 4.1 uM incubated for 18 hrs by broth dilution method; type: functional; summary of the method: as §1
Acinetobacter baumannii [17] = assay: Antimicrobial activity against multidrug-resistant Acinetobacter baumannii AB110193 incubated for 18 hrs by broth dilution method; type: functional; conditions: AB110193, 18 h
Summary of the method: (§3)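 Broth microdilution per CLSI: overnight cultures set to 0.5 McFarland in saline, diluted 1:50 in Mueller-Hinton broth to a final 5 × 10^5 CFU/mL, added to 2-fold serial dilutions, incubated 18 h at 37 °C; MIC is the lowest concentration without visible turbidity, confirmed at 590 nm.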

Klebsiella pneumoniae = assay: Synergistic antibacterial activity against Klebsiella pneumoniae 113254 assessed as fractional inhibitory concentration index in presence of rifampicin incubated for 18 hrs by broth dilution method; type: functional
Summary of the method: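 Checkerboard titration of the adjuvant against the antibiotic, run under the CLSI microdilution conditions (MHB, 5 × 10^5 CFU/mL, 18 h, 37 °C). Each agent's FIC is its MIC in combination divided by its MIC alone; FICI is the sum of the two FICs. FICI ≤0.5 was read as synergy, >0.5–4.0 as no interaction, and >4.0 as antagonism.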

Pseudomonas aeruginosa [18] = assay: Potentiation of rifampicin-induced bactericidal activity in MDR/XDR Pseudomonas aeruginosa isolate PA259-96918 harboring GyrA T83I mutant assessed as decrease in viable bacterial count at 1 ug/ml incubated for 8 hrs in presence of 1 ug/ml rifampicin by time kill curve assay; type: functional, organism-based
Summary of the method: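 Time-kill assay against XDR P. aeruginosa PA259. Overnight culture adjusted to 0.5 McFarland in saline, diluted 1:50 in LB. Incubated at 37 °C for 24 h with rifampicin and adjuvant, alone or combined at various concentrations. Aliquots taken at intervals, serially diluted in PBS and plated on LB agar. Colonies counted after 20 h at 37 °C. Untreated cells as control.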

Acinetobacter baumannii [19] = assay: Antimicrobial activity against multidrug-resistant Acinetobacter baumannii ATCC 17978 incubated for 18 hrs by broth dilution method; type: functional; conditions: ATCC 17978, 18 h; summary of the method: as §3

COc1c(N2C[C@@H]3CCCN(CCCCCCCCCCCCO[C@@H]4[C@@H](O)[C@H](N)C[C@H](N)[C@H]4O[C@H]4O[C@H](CN)[C@@H](O)C[C@H]4N)[C@@H]3C2)c(F)cc2c(=O)c(C(=O)O)cn(C3CC3)c12.Cl.Cl.Cl.Cl.Cl
fold change (FC) (Pseudomonas aeruginosa [1]): 32
MIC80 (Pseudomonas aeruginosa [2]): 0.13 µg/mL
fractional inhibitory concentration index (FICI) (Acinetobacter baumannii [3]): 0.04
fold change (FC) (Pseudomonas aeruginosa [4]): 4
MIC50 (Pseudomonas aeruginosa [5]): 0.5 µg/mL
fold change (FC) (Pseudomonas aeruginosa [6]): 16
MIC80 (Pseudomonas aeruginosa [7]): 0.13 µg/mL
MIC80 (Pseudomonas aeruginosa [8]): 1 µg/mL
fold change (FC) (Pseudomonas aeruginosa [9]): 32

Cl.Cl.Cl.Cl.Cl.Cl.NC[C@H]1O[C@H](O[C@H]2[C@H](OCCCCCCCCCCN3CCN(Cc4cccc5ccccc45)CC3)[C@@H](O)[C@H](N)C[C@@H]2N)[C@H](N)C[C@@H]1O
fold change (FC) (Pseudomonas aeruginosa [10]): 8
fold change (FC) (Pseudomonas aeruginosa [11]): >=256
fold change (FC) (Pseudomonas aeruginosa [12]): 64
fold change (FC) (Pseudomonas aeruginosa [13]): 256

Cl.Cl.Cl.Cl.Cl.NC[C@H]1O[C@H](O[C@H]2[C@H](OCCCCCCCCCCCCN3CCN(c4cc5c(cc4F)c(=O)c(C(=O)O)cn5C4CC4)CC3)[C@@H](O)[C@H](N)C[C@@H]2N)[C@H](N)C[C@@H]1O
fold change (FC) (Escherichia coli): 16
fold change (FC) (Pseudomonas aeruginosa [14]): >=256
fold change (FC) (Acinetobacter baumannii [15]): 2
fold change (FC) (Enterobacter cloacae): >=256
fold change (FC) (Acinetobacter baumannii [16]): 64
MIC (Acinetobacter baumannii [17]): > 128 µg/mL
fractional inhibitory concentration index (FICI) (Klebsiella pneumoniae): 0.047
Activity (Pseudomonas aeruginosa [18]): Active
MIC (Acinetobacter baumannii [19]): 128 µg/mL
